This is an account of results in ChEMBL document CHEMBL1177875, “Antitumor activity of (-)-alpha-bisabolol-based thiosemicarbazones against human tumor cell lines” (2010).

Common to all, as to format: functional
The test system of one test is HT-29. The test can be described thus: Cytotoxicity against human HT-29 cells by sulforhodamine B assay. The conditions noted are these: for CC50: read-out: LC50 (the source's name). The method, boiled down: (§1)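 Growth of the human tumor cell line was read colorimetrically with sulforhodamine B, following the NCI standard protocol, with doxorubicin as positive control. Compounds were tested at four concentrations in 10-fold dilutions (0.25 to 250). Dose-response curves gave GI50 (the concentration for 50% growth inhibition), TGI (total growth inhibition) and LC50 (50% cell death).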

For a further test, the system named is MCF7. The test can be described thus: Cytotoxicity against human MCF7 cells by sulforhodamine B assay. The conditions noted are these: for CC50: read-out: LC50 (the source's name). The gist of the method:
as §1

Another test deals with NCI-H460. The experiment in a line: Cytotoxicity against human NCI-H460 cells by sulforhodamine B assay. The conditions noted are these: for CC50: read-out: LC50 (the source's name). The method, boiled down:
as §1
Background: Sulforhodamine B stains cellular protein and so reports cell mass.

Test [1] can be described thus: Cytotoxicity against human PCO3 cells by sulforhodamine B assay. The conditions noted are these: for CC50: read-out: LC50 (the source's name). The gist of the method:
as §1

A further test has as its system K562. The experiment in a line: Cytotoxicity against human K562 cells by sulforhodamine B assay. The note with it: for CC50: read-out: LC50 (the source's name). The method, boiled down:
as §1

The nature of test [2]: Cytotoxicity against human NCI/ADR cells by sulforhodamine B assay. The conditions noted are these: NCI/ADR-RES; for CC50: read-out: LC50 (the source's name). The gist of the method: as §1
Another test has as its system OVCAR-3. The experiment in a line: Cytotoxicity against human OVCAR-3 cells by sulforhodamine B assay. The note with it: for CC50: read-out: LC50 (the source's name). The gist of the method: as §1
In another test the test system is UACC-62. The experiment in a line: Cytotoxicity against human UACC62 cells by sulforhodamine B assay. The method, boiled down:
as §1

In the case of `COc1cccc2c1C(=O)c1c(O)c3c(c(O)c1C2=O)C[C@@](O)(C(=O)CO)C[C@@H]3O[C@H]1C[C@H](N)[C@H](O)[C@H](C)O1` [DOXORUBICIN], the GI50 (commonly the concentration giving 50% growth inhibition) in the test on HT-29 was 0.18 µM; in the test with MCF7, 0.04 µM; with NCI-H460, 0.05 µM; in test [1] it was 0.17 µM; in the test with K562, 30 nM; in test [2] it was 5.99 µM. Besides, the GI50 in the test on OVCAR-3 came out at 0.07 µM; in the test on UACC-62, 0.18 µM. The TGI – broadly, the concentration giving total growth inhibition – in the test on HT-29 is 46 µM; with MCF7, 1.84 µM; in the test with NCI-H460, 1.42 µM; in test [1], 2.3 µM; with K562, 330 nM; in test [2] it was over 100 µM. The figures for the TGI with OVCAR-3 and with UACC-62 were 8.11 µM and 0.55 µM, respectively. Further, the CC50 in the test on HT-29 was over 100 µM; with MCF7 it was 46 µM; with NCI-H460 it was 37.9 µM; in test [1] it was over 100 µM; in the test with K562, over 100 µM; in test [2] it was over 100 µM. The CC50 in the test on OVCAR-3 was over 100 µM.
In the case of `CC1=CC[C@@H]([C@@](C)(O)CCCC(C)(C)NC(=S)N/N=C\c2ccc(N(C)C)cc2)CC1`, the GI50 in the test with HT-29 amounted to 27.7 µM; in the test on MCF7, 14 µM; with NCI-H460 it was 19.6 µM; in test [1], 13.7 µM; in the test on K562, 80 nM; in test [2] it was 25.2 µM. In addition, the GI50 in the test with OVCAR-3 was 3.6 µM; in the test with UACC-62, over 100 µM. The concentration for total growth inhibition (TGI) in the test with HT-29 is over 100 µM; in the test with MCF7, over 100 µM; in the test with NCI-H460 it was over 100 µM; in test [1] it was over 100 µM; with K562 it was 42000 nM; in test [2], over 100 µM. The TGI with OVCAR-3 and in the test with UACC-62 was over 100 µM each time. For the same compound, the CC50 (with HT-29; in the test on MCF7; in the test with NCI-H460; in test [1]; in the test with K562; in test [2]) was over 100 µM in each case. The CC50 in the test on OVCAR-3 was over 100 µM. In the test with UACC-62, this compound gave an LC50 (50% cell kill) of over 100 µM.
`CC1=CC[C@@H]([C@@](C)(O)CCCC(C)(C)NC(=S)NN=C(c2ccccc2)c2ccccc2)CC1`: the GI50 is over 100 µM in the test with HT-29; 36.7 µM with MCF7; 13.5 µM in the test on NCI-H460; over 100 µM in test [1]; 1940 nM with K562; 3.31 µM in test [2]. Also, the GI50 in the test on OVCAR-3 and in the test on UACC-62 was over 100 µM in each case. Further, the concentration for total growth inhibition (TGI) in the test with HT-29 is over 100 µM; in the test with MCF7, over 100 µM; in the test with NCI-H460, over 100 µM; in test [1], over 100 µM; in the test on K562, 4190 nM; in test [2], over 100 µM. Further, the concentration for total growth inhibition (TGI) in the test with OVCAR-3 and in the test on UACC-62 was over 100 µM throughout. In addition, the CC50 with HT-29 was over 100 µM; with MCF7, over 100 µM; in the test on NCI-H460 it was over 100 µM; in test [1] it was over 100 µM; with K562, 10.3 µM; in test [2], over 100 µM. Besides, in the test on OVCAR-3, the CC50 is over 100 µM. The compound also displayed an LC50 (50% cell kill) with UACC-62 of over 100 µM.
As for `CC1=CC[C@@H]([C@@](C)(O)CCCC(C)(C)NC(=S)N/N=C(/C)c2ccccc2)CC1`, the GI50 with HT-29 turned out to be 28.4 µM; in the test with MCF7 it was 23.6 µM; with NCI-H460, 12.6 µM; in test [1], 19.9 µM; in the test with K562 it was 10 nM; in test [2], 0.75 µM. Besides, the GI50 with OVCAR-3 is 14.3 µM; in the test with UACC-62, 22.4 µM. In addition, the total growth inhibition concentration (TGI) with HT-29 is over 100 µM; with MCF7 it was 62.9 µM; in the test on NCI-H460, over 100 µM; in test [1] it was over 100 µM; with K562, 70 nM; in test [2], over 100 µM. Also, the figures for the concentration for total growth inhibition (TGI) in the test on OVCAR-3 and in the test on UACC-62 were 59.5 µM and 93.3 µM, respectively. Moreover, the CC50 is over 100 µM in the test on HT-29; over 100 µM in the test on MCF7; over 100 µM in the test with NCI-H460; over 100 µM in test [1]; 1.54 µM in the test with K562; over 100 µM in test [2]. Moreover, the CC50 with OVCAR-3 was over 100 µM. Further, in the test with UACC-62, the LC50 (50% cell kill) is over 100 µM.
